RBBP9 inhibitor: human RBBP9 inhibitors, primary screen, biochemical, fluorescence polarization, FP-Rh probe, HTS; 220,000 tested, 0.2% active; inhibition, % at 7.94 µM; recombinant RBBP9; Serine hydrolase RBBP9 (Homo sapiens), O75884;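 active means inhibition above the campaign mean of all tested compounds plus 3 SD, cut at about 14% in these data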;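 further: plate controls were DMSO wells with RBBP9 for no effect and wells lacking RBBP9 protein for full effect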
Target sequence (O75884 whole entry, looked up): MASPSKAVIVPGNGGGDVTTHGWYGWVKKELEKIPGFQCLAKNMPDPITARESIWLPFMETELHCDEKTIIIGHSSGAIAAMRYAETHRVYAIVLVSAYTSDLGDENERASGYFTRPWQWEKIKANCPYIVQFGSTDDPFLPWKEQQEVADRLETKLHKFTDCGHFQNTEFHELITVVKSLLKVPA
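Measured by – fluorescence polarization · Test system – RBBP9 protein · Input – 2.5 µM RBBP9 dispensing solution, before mixing · Measure – percent inhibition from mP, scaled between DMSO and no-protein wells · Benchmarks – DMSO-treated enzyme wells and wells lacking RBBP9 · Times – preincubation 30 min plus labeling 45 min at 25 °C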
PME-1 inh: PME-1 inhibitors via competitive probe labeling, primary screen, biochemical, fluorescence polarization, FP-Rh probe, HTS. Protein phosphatase methylesterase 1 (Homo sapiens), Q9Y570. recombinant PME-1. inhibition, % at 5.9 µM. 320,000 tested, 0.53% active. AID 2130, 2009;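 active means inhibition above the campaign mean of all compounds plus 3 SD, cut at about 26% in these data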;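 further: competitive labeling of PME-1 active site by serine hydrolase directed probe; 0% = PME-1 with DMSO and 100% = wells lacking PME-1 enzyme; inhibitors block probe labeling so polarization falls and inhibition rises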
PRMT1 FP inh: PRMT1 methyltransferase inhibitors, primary screen, biochemical, fluorescence polarization; recombinant PRMT1, activity-based probe fluorescence polarization; inhibition, % at 2.79 µM; 370,000 tested, 1.3% active; AID 652257, 2013;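 active means inhibition above about 21% made by adding two undisclosed values, limit read from the data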
GSTO1 inh: inhibitors of recombinant GSTO1, primary screen, counter-screen for RBBP9 inhibitor project, biochemical, fluorescence polarization. activity-based probe fluorescence polarization. inhibition, % at 5.96 µM. 300,000 tested, 1.1% active;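 active means inhibition above the campaign mean inhibition plus 3 SD, cut at about 35% in these data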;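 further: 0% = GSTO1-1 with DMSO and 100% = wells lacking GSTO1-1 enzyme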
Target sequence (P78417 whole entry, looked up): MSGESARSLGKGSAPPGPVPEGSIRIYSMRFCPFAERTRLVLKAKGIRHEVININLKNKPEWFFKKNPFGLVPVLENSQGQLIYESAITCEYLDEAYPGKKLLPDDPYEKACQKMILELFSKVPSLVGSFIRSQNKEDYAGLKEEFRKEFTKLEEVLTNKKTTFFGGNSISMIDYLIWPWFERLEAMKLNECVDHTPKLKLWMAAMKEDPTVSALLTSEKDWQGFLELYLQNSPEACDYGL
PAD4 inh: human PAD4 inhibitors, primary screen, biochemical, fluorescence polarization, 1536-well format; Protein-arginine deiminase type-4 (Homo sapiens), Q9UM07; recombinant PAD4, RCA probe fluorescence polarization; inhibition, % at 6.36 µM; 330,000 tested, 0.41% active;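 active means percent inhibition above a cutoff equal to the mean of all tested compounds plus 3 SD, cut at about 15% in these data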;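 further: 0% = PAD4 with RCA probe and DMSO and 100% = probe without PAD4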
Fam108B inh: mouse Fam108B serine hydrolase inhibitors, primary screen, counter-screen for RBBP9 inhibitor project, biochemical, fluorescence polarization; recombinant Fam108B, FP-Rh probe fluorescence polarization; inhibition, % at 9.51 µM; 300,000 tested, 0.33% active;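 active means inhibition above the screen mean inhibition plus 3 SD, computed separately per campaign, cut at about 18% in these data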;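 further: inhibitors lower polarization as less probe binds the enzyme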
GSTO1 inh conf: GSTO1 inhibitor hit confirmation, counter-screen for RBBP9 inhibitor project, biochemical, fluorescence polarization, triplicate; shares compounds with GSTO1 inh; recombinant GSTO1, probe fluorescence polarization; inhibition, % at 5.96 µM; 2,400 tested, 54% active; AID 2176, 2009;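 active means inhibition above the primary screen's cutoff, its mean inhibition plus 3 SD, cut at about 35% in these data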;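 further: loss of polarization as inhibitors block binding of rhodamine sulfonate ester activity probe; 0% = GSTO1 with DMSO and 100% = wells lacking GSTO1 enzyme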
PAD4 FP conf: human PAD4 inhibitors, confirmation, biochemical, fluorescence polarization; shares compounds with PAD4 inh; recombinant PAD4, RCA probe fluorescence polarization; inhibition, % at 6.36 µM; 1,200 tested, 28% active; AID 488796, 2010;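 active means mean inhibition across replicates above the hit cutoff set by the earlier primary screen, cut at about 15% in these data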;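 further: inhibitors block active-site labeling by the probe so polarization falls; 0% = PAD4 with probe and DMSO and 100% = probe without PAD4 enzyme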
An asterisk follows results filed as active; x = no result given. An excerpt weighted towards active compounds, which were near 2.3% of everything screened.

SMILES	RBBP9 inhibitor	PME-1 inh	PRMT1 FP inh	GSTO1 inh	PAD4 inh	Fam108B inh	GSTO1 inh conf	PAD4 FP conf
CC(=O)Nc1ccc(S(=O)(=O)/N=C2\C(=O)c3ccccc3C([O-])=C2n2cc[n+](-c3ccccn3)c2)cc1	-2	3	3	77*	32*	9	82*	2
CCN(CC)c1ccc(N=Cc2c(C)[nH]c3ccccc23)cc1	9	7	14	56*	25*	4	5	3
COC(=O)c1cccc(NS(=O)(=O)c2cccs2)c1C	-2	6	0	0	0	0	x	x
COc1cccc(C(c2c(C)[nH]n(-c3ccccc3)c2=O)c2c(C)[nH]n(-c3ccccc3)c2=O)c1O	x	-1	11	65*	64*	4	38*	-3
Cc1nc(N2N=C(c3ccc(Cl)cc3)CC2c2ccco2)sc1C(=O)N(C)C (stereo not drawn)	-6	-1	2	9	-3	-2	x	x
Oc1cccc(C=NCc2ccccc2)c1O	-8	3	36*	89*	21*	17	12	0
CCCn1c(SCC(=O)Nc2ccc3c(c2)OCO3)n[nH]c1=O	x	x	-1	x	-3	x	x	x
C=CC[C@H]1c2ccccc2[C@H]2N3N=Cc4ccccc4[C@H]3[C@H](CCc3ccccc3)C(=O)N2N1C(=O)c1ccccc1	x	x	-1	x	x	x	x	x
O=C(O)c1ccc(NC2=C(n3nnc4ccccc43)C(=O)c3ccccc3C2=O)cc1	-8	3	-1	53*	17*	7	61*	3
O=C(CCN1CCC(c2ccccc2)C1)c1ccccc1 (stereo not drawn)	1	5	x	-2	-4	0	x	x
CCOc1cc(/C=C2/C(=O)N(c3ccccc3)N=C2C)ccc1OC(=O)c1cccs1	-7	6	x	66*	54*	3	4	2
Cc1nnc(N/N=C/c2cc(C)n(-c3ccc(F)cc3)c2C)n1N	-8	2	8	50*	29*	1	2	-1
CCOC(=O)N1CCN(C2=C(NS(=O)(=O)c3ccccc3)C(=O)c3ccccc3C2=O)CC1	x	3	13	12	-7	3	x	x
O=C(NC1=C(NC2CCS(=O)(=O)C2)C(=O)c2ccccc2C1=O)c1ccccc1 (stereo not drawn)	-2	6	0	81*	26*	2	71*	22*
Cc1nnc(N/N=C/c2ccccc2O)n1N	-9	5	-5	72*	41*	4	32	1
O=c1cc(-c2cccc([N+](=O)[O-])c2)[nH][nH]1	-11	-5	1	38*	52*	1	9	-2
Oc1ccc2ccccc2c1C=Nc1ccc(N2CCOCC2)cc1	2	1	5	41*	46*	-1	38*	1
O=C1NN(c2ccccc2)C(=O)/C1=C/c1ccc(-c2ccc(Cl)c(C(=O)O)c2)o1	-2	x	6	x	x	x	x	x
Cc1ccc(Cn2nc(C)c(NC(=O)CCCn3nc([N+](=O)[O-])c(Cl)c3C)c2C)cc1	-12	9	-3	3	-4	-1	x	x
COc1cccc(C(c2c(C)[nH]n(-c3ccccc3)c2=O)c2c(C)[nH]n(-c3ccccc3)c2=O)c1OC	1	2	-2	64*	72*	3	31	3
O=C(NN=c1c(=O)c2ccccc2c1=O)c1ccccc1	-12	7	-1	77*	44*	4	72*	45*
CCN(CC)c1nc(Nc2ccc([N+](=O)[O-])cc2)nc(N(CC)CC)n1	x	1	2	1	0	-7	x	x
O=S(c1cc(Cl)cc(Cl)c1O)c1cc(Cl)cc(Cl)c1O	x	x	1	x	x	x	x	x
CCOc1ccc2nc(NC(=O)CN3CCN(c4ccccn4)CC3)sc2c1	-4	0	1	-4	4	0	x	x
CCOc1ccc(C(=O)CCC(=O)N2CCN(c3ccc(O)cc3)CC2)cc1	x	x	14	x	-10	x	x	x
SMILES	RBBP9 inhibitor	PME-1 inh	PRMT1 FP inh	GSTO1 inh	PAD4 inh	Fam108B inh	GSTO1 inh conf	PAD4 FP conf
Cn1nc([N+](=O)[O-])c(C(C#N)c2nc3ccccc3n2C)c(Cl)c1=O (stereo not drawn)	2	20	19	63*	26*	10	31	17*
CCOP(=O)(OCC)C(NC(C)=O)C(=O)c1ccccc1 (stereo not drawn)	-5	-3	3	4	-1	1	x	x
O=c1[nH]c(Nc2ccccc2Cl)cc2ccccc12	x	10	15	40*	28*	2	32	9
COc1ccc(-c2cc(=O)[nH]c(N3CCN(Cc4ccccc4)CC3)n2)cc1	x	4	-5	-4	0	0	x	x
COc1cccc(/C=N/NC(=O)C(C)n2nc(C)c([N+](=O)[O-])c2C)c1O (stereo not drawn)	-3	0	-2	6	-4	2	x	x
CN(C)c1ccc(NC(=O)Oc2ccccc2)cc1	7	8	12	39*	17*	1	7	-2
CC(=O)Nc1cc(Br)ccc1O	-1	-3	-5	12	-6	-4	x	x
COc1ccc(NC(=O)n2ncc3cc(Cl)ccc32)cc1OC	x	3	1	1	-11	-2	x	x
O=c1cc(-c2ccc(Cl)cc2)[nH][nH]1	3	10	-2	49*	60*	-3	10	-11
Cc1ccc(C(=O)CSc2nnc(-c3ccco3)n2C)cc1	-10	1	0	12	1	-1	x	x
CC(OC(=O)Cc1ccc(Br)cc1)C(=O)NC1CCCC1 (stereo not drawn)	x	x	-3	x	6	x	x	x
Cn1c(=O)c2cc(NCc3ccccc3)nnc2n(C)c1=O	-6	29*	-1	81*	31*	14	16	2
C[n+]1nc(Nc2ccccc2)sc1-c1ccc(O)cc1	x	1	-4	-4	-1	-8	x	x
COc1cc(/C=C2/C(=O)N(c3cccc(Br)c3)N=C2C)cc(OC)c1O	x	0	3	42*	27*	-2	6	1
